# Compounds with a hit are over-represented: about 2.4% of the library has one in this group of screens.
# Tb MetRS inh: blocks T. brucei methionyl-tRNA synthetase activity. purified T. brucei MetRS, ATP depletion, Kinase-Glo luminescence. inhibition, % at 11.9 µM. 360,000 tested, 0.4% active. AID 624268;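 active = inhibition above a per-plate cutoff of the control wells' mean inhibition plus 3 SD, cut at about 5.5% in these data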;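 also: 0% = DMSO wells median and 100% = median of wells with control inhibitor compound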
#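 assay system = parasite MetRS enzyme | timing = 15 min preincubation, 2 h reaction, all 25 °C | evaluation = percent inhibition relative to median high and low control wells | medium = HEPES buffer containing pyrophosphatase, BSA, spermine, DTT | compound = single dose, 11.9 µM final nominal, 0.9% final DMSO | detection = Kinase-Glo luminescence, ATP depletion format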
# aDG glyco act: increases alpha dystroglycan glycosylation; Pro5-aDG cells, alpha-DG glycosylation AlphaScreen (IIH6); 0% Pro5, 100% B10-LARGE cell signal; activation, % at 10 µM; 360,000 tested, 0.22% active;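 active = activation of at least 8% versus controls, or a plate z-score of at least 8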;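 also: Pro5 are CHO cells carrying HIG-tagged alpha-DG that lacks glycosylation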
# TAG inh: reduces triacylglycerol accumulation in H9c2 cells; Nile Red lipid (TAG) fluorescence; cells loaded with 200 µM oleic acid; AID 651582; inhibition, % at 12.5 µM; 230,000 tested, 0.66% active;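 active = pattern-corrected inhibition of lipid staining of at least 50% with the nuclear-stain viability signal not falling by more than 50%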;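 also: 0% = DMSO wells and 100% = triacsin C control wells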
# NTR1 agonist: activates human neurotensin receptor 1; P30989; NTR1-U2OS beta-arrestin-GFP spot imaging, agonist mode; activation, % at 20 µM; AID 493036; 330,000 tested, 0.17% active;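 active = activation at or above 40% of the spot to cytoplasm intensity ratio, with at least 20 cells analyzed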;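 also: 0% = DMSO without peptide and 100% = 100 nM NTR1 peptide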
# MC4R ag barr: activates human MC4R beta-arrestin recruitment; AID 540308; activation, % at 8.9 µM; U2OS MC4R beta-arrestin complementation, luminescence; percent of melanotan II response, DMSO zero; P32245; 360,000 tested, 0.98% active;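 active = activation above a per-plate cutoff, the mean activation of sample wells on that plate plus 3 SD, cut at about 8% in these data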
# Target sequence (P32245 whole entry, looked up): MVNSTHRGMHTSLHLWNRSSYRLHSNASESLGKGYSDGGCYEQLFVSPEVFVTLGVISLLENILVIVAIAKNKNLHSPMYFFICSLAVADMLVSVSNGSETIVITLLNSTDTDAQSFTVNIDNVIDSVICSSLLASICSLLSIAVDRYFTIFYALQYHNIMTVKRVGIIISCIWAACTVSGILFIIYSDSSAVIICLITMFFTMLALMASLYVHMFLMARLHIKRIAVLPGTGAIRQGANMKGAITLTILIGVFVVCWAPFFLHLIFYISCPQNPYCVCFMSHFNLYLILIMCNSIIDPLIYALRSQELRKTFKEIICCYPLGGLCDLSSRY
# MC4R antag cAMP: antagonists of human melanocortin 4 receptor (MC4R); P32245; inhibition, % at 6.5 µM; 360,000 tested, 0.48% active; MC4R-expressing cells, MTII-stimulated cAMP, LANCE TR-FRET; AID 540295;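 active = inhibition above its plate's cutoff, the mean of tested wells on that plate plus 3 SD, cut at about 29% in these data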;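 also: 0% = Melanotan II alone and 100% = Melanotan II plus saturating MCL0020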
#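 Material: human MC4R-expressing U2OS cells. Probe or stimulus: Melanotan II challenge. Dosing: 6.5 µM single dose. Times: 30-min compound, 1-h challenge, 1-h detection, room temperature. Technique: TR-FRET with Eu-cAMP and labeled anti-cAMP, 671 nm. Replication: singlicate.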
# U2OS cAMP counter: nonselective cAMP signaling inhibitor, MC4R antagonist counter-screen; AID 602193; shares compounds with MC4R antag cAMP; parental U2OS, forskolin cAMP, LANCE TR-FRET; 1,600 tested, 26% active; inhibition, % at 6.5 µM;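 active = mean inhibition over triplicates above the low-control well mean plus 3 SD, set per campaign, cut at about 13% in these data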;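 also: signal is single emission at 671 nm which falls as cellular cAMP rises; 0% = forskolin-stimulated wells and 100% = buffer without forskolin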
# MC4R antag conf: human MC4R cAMP antagonism confirmation; 1,600 tested, 27% active; inhibition, % at 6.5 µM; shares compounds with MC4R antag cAMP; MC4R-expressing cells, MTII-stimulated cAMP, TR-FRET; in the data active = inhibition above about 29%;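 also: 0% = agonist stimulated wells alone and 100% = agonist stimulated wells plus saturating reference antagonist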
# Active calls of the source: *; . = not tested or not shown; + = active, no number.
SMILES,Tb MetRS inh,aDG glyco act,TAG inh,NTR1 agonist,MC4R ag barr,MC4R antag cAMP,U2OS cAMP counter,MC4R antag conf
Cc1ccc(Cn2c(-n3nc(C)cc3C)nc3c2c(=O)[nH]c(=O)n3C)cc1,-1,0,.,-1,1,-10,.,.
O=C(Cc1ccccc1)Nc1cccc(N2C(=O)C=CC2=O)c1,0,0,.,.,-2,54*,18*,34*
CC1CCCC(NC(=O)COC(=O)COc2ccc(C#N)cc2)C1C (centres undefined),0,0,-2,3,1,36*,10,14
Fc1cccc(Cc2c(-c3ccccc3)nc3c(Cl)cc(C(F)(F)F)cn23)c1,0,0,.,.,.,.,.,.
COc1cc([N+](=O)[O-])cc(/C=N/NC(=O)Cn2nccc2C)c1O,1,0,1,0,-2,29*,-6,-14
CCC(=O)Nc1cccc(-c2nnc(-c3cccc(NC(=O)CC)c3)o2)c1,0,0,.,6,1,7,.,.
CCC(=O)N(CC(=O)Nc1sc(C)c(C)c1C(N)=O)C1CCCC1,0,0,5,1,-1,29*,-3,-17
N#Cc1ccsc1NC(=O)c1ccc(Cl)c([N+](=O)[O-])c1,0,0,-5,4,-1,36*,10,11
OCCC1CN(Cc2cccn2-c2ccccn2)CCN1C1CCCC1 (centres undefined),0,1,4,0,-2,1,.,.
O=C(COC(=O)c1cnc(Cl)c(Cl)c1)NC1CCCC1,0,0,0,.,-1,29*,22*,33*
Cc1cc(C)c(NC(=O)c2cccc(NC(=O)c3ccco3)c2)c(C)c1,0,0,4,0,-1,30*,-2,-18
CCCC(=O)NC1=C(Cl)C(=O)c2ccccc2C1=O,0,0,27,.,-1,93*,78*,106*
COCCN(C(=O)c1csnn1)C(C(=O)NC1CCCC1)c1ccccc1F (centres undefined),-1,0,.,0,0,29*,-2,-9
CS(=O)(=O)Nc1cccc(NC(=O)c2cccc3c(-c4cccc(C(N)=O)c4)coc23)c1,0,0,-13,.,2,44*,8,22
COc1ccc(S(=O)(=O)N2C[C@@H](O)COC[C@@H]3O[C@H](CC(=O)NCCCN4CCOCC4)CC[C@H]32)cc1,-1,0,.,.,.,.,.,.
COc1ccc([C@H]2C[C@H](O)C[C@@H](CCn3cc(-c4ccccc4)nn3)O2)cc1,0,0,.,.,.,.,.,.
COc1ccc(-c2noc(CN(C)CCC3CCCCO3)n2)cc1 (centres undefined),1,0,10,0,-1,32*,-4,-10
CCc1ccc2nc3nc(C)cc(C)c3c(N)c2c1,0,1,.,1,-1,10,.,.
Cc1cccc(C)c1N1C(=O)c2ccccc2NC(=O)C1C(=O)NCCc1ccccc1F (centres undefined),0,0,.,.,.,.,.,.
O=C1CCCN1c1ccc(S(=O)(=O)Nc2cccnc2)cc1,0,0,-8,0,-2,29*,-1,-5
O=C(Nc1ccccc1-c1ccccc1)c1cccc(C(F)(F)F)c1,-1,0,.,1,3,5,.,.
COC(=O)c1cc2c(ccn2-c2ccc(F)cc2)n1CC(=O)OC(C)C,0,0,-7,2,0,31*,4,2
Cc1cc2nc(-c3ccc(F)cc3)c(CC(C)(C)C)n2c(C)c1Br,-1,1,.,.,.,.,.,.
Cc1ccc2nc(-c3ccc(C#N)cc3)c(Cc3ccccc3C(F)(F)F)n2c1,0,0,.,.,.,.,.,.
Cn1c(=O)c2c(-c3ccccc3)n(-n3cnnc3)cc2n(C)c1=O,0,0,.,6,-2,29*,2,10
SMILES,Tb MetRS inh,aDG glyco act,TAG inh,NTR1 agonist,MC4R ag barr,MC4R antag cAMP,U2OS cAMP counter,MC4R antag conf
O=C(NC1CCCC1)C(C1CC1)n1c(-c2ccncc2)nc2ccccc21 (centres undefined),0,0,.,.,.,.,.,.
Cc1ccc(-c2nn3c(C)nnc3c3ccccc23)cc1S(=O)(=O)NCCO,0,0,.,0,0,14,.,.
N#Cc1cccc(C(c2nnnn2CCc2ccccc2)N2CCN(C3CCCCC3)CC2)c1 (centres undefined),0,0,.,1,2,29*,3,3
CCCCNC(=O)c1nc(-c2cc3ccccc3[nH]2)oc1-c1ccccc1,-1,0,.,.,.,.,.,.
O=C(NC(c1ccc(Cl)cc1)c1ccsc1)C1CCN(Cc2cccc(Cl)c2)CC1 (centres undefined),0,1,2,.,1,9,.,.
N#Cc1cc2cc(Cl)ccc2[nH]c1=O,0,0,.,.,.,.,.,.
NS(=O)(=O)c1ccc(CCNC(=O)CSc2ccsc2[N+](=O)[O-])cc1,-1,1,-2,-2,1,-3,.,.
COc1ccccc1-c1cnc(C(O)c2ccc(F)c(F)c2)[nH]1 (centres undefined),0,0,-9,.,-2,-2,.,.
COc1ccc(C(C(=O)c2ccccc2)c2ccccc2)cc1 (centres undefined),0,0,.,.,.,.,.,.
O=C1/C(=C/c2cccnc2)Oc2cc(OS(=O)(=O)c3ccc(Cl)cc3)ccc21,0,0,.,20,-1,9,.,.
COc1ccc(-c2csc3ncnc(NCCO)c23)cc1,0,0,.,-1,1,-1,.,.
C[C@H](NC(=O)c1nc[nH]c1C(=O)N[C@@H](Cc1ccccc1)C(=O)OCc1ccccc1)C(=O)OC(C)(C)C,0,0,-4,26,8,34*,8,11
O=C(O)c1ccccc1C(=O)c1cccc2c(Br)cccc12,0,0,3,.,-3,+,+,+
CCOC(=O)C1=CCC(C(C)(C)C)N(S(=O)(=O)c2ccc(C)cc2)C1 (centres undefined),-1,0,.,.,.,.,.,.
CC(=O)Oc1ccc2nc(-c3ccco3)oc(=O)c2c1,0,0,.,2,0,34*,13,39*
COC(=O)C[C@@H]1CC[C@@H](NC(=O)C2CCC2)[C@@H](CO)O1,-1,0,.,.,.,.,.,.

# Compound activity from PubChem BioAssay.
